Screens from PubChem.
NS3 helicase inh = blocks Hepatitis C virus NS3 helicase unwinding; inhibition, % at 10.9 µM; actives 0.56% (n = 290,000); NS3 helicase DNA unwinding, Cy5 molecular beacon fluorescence;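 active = inhibition above the mean of all tested compounds plus 3 SD, set per campaign, cut at about 35% in these data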;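 also: 0% = DMSO wells and 100% = thioflavine S control wells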
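Assay system: hepatitis C virus NS3 helicase domain fragment enzyme. Also added: annealed dual-labelled DNA beacon duplex, ATP-started. Timing: 1 h reaction at 25 °C, ATP-initiated. Technique: Cy5 fluorescence at 0 and 60 min, beacon hairpin quenching. Evaluation: % inhibition of unwinding. Replication: one well per compound.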
FGF22 binding = FGF22 (human) thermal shift binding; Q9HCT0; recombinant FGF22 thermal shift, SYPRO orange fluorescence; percent of sucrose octasulfate shift, DMSO zero; activity (Tm shift, normalised), % at 9.99 µM; actives 1.5% (n = 340,000);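 active = mean Tm shift, scaled 0 neutral to 100 positive control, at about 1.3% or above, every replicate too, limit read from the data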
Target sequence (Q9HCT0 whole entry, looked up): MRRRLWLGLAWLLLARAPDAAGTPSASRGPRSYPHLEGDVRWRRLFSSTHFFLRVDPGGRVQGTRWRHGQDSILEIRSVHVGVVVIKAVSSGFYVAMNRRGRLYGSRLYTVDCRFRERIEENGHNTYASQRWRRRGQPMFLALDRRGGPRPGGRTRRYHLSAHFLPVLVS
ZTA DNA inh = counter-screen for EBNA-1 inhibitors: inhibitors of Epstein-Barr virus ZTA | P03206 | ZTA-DNA binding, fluorescence polarization | inhibition, % at 11 µM | actives 0.15% (n = 320,000); in the data active = inhibition above about 33%
Target sequence (P03206 whole entry, looked up): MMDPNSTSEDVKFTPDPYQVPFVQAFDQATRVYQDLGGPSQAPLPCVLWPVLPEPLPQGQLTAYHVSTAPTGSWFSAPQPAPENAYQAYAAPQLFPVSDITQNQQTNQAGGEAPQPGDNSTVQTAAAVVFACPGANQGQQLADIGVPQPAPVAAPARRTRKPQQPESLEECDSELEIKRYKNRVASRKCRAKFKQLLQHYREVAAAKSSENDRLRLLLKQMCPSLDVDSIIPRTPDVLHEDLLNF
EBNA-1 inh = blocks EBNA-1 binding to DNA. EBNA-1 DNA binding, fluorescence polarization. inhibition, % at 14.8 µM. actives 0.34% (n = 300,000). AID 1950; in the data active = inhibition above about 28%
FID counter = fluorescent intercalator displacement, NS3 helicase counter-screen; DNA fluorescent intercalator displacement, fluorescence; inhibition, % at 7.9 µM; actives 0.17% (n = 290,000); in the data active = inhibition above about 37%;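 also: 0% = vehicle and 100% = reference compound; higher means more ethidium bromide displaced from hairpin DNA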
GRIN3A LBD mod = modulators (binders) of human NR3A ligand-binding domain; NR3A LBD differential scanning fluorimetry, Tm shift; 0% = protein alone, 100% = glycine-bound protein; actives 2.5% (n = 340,000); Tm shift relative to glycine control, % at 25 µM;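 active = melting temperature shift of at least 10% of the positive control shift, at one fixed dose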
* = called active by the depositor; · = no result given. Shown are actives, neighbours in structure and some others; about 3.6% of the full set was active somewhere.

SMILES	NS3 helicase inh	FGF22 binding	ZTA DNA inh	EBNA-1 inh	FID counter	GRIN3A LBD mod
O=C(CN1CCN(C(=O)CCC(=O)N2CCC(c3ccccc3)=N2)CC1)Nc1ccc(F)cc1	·	0	·	·	·	18*
Cc1cccc(NC(=O)CN2C(=O)N/C(=C/c3ccc(-c4cccc(C(=O)O)c4C)o3)C2=O)c1	21	43*	12	8	-26	-3
CCCOc1ccc(-c2cn3ccccc3n2)cc1	-8	43*	16	1	-7	-15
C[C@@H]1CCCCO[C@H](CN(C)C(=O)Nc2ccc3c(c2)OCO3)[C@@H](C)CN([C@H](C)CO)C(=O)c2cc(NS(=O)(=O)c3ccccc3)ccc2O1	·	0	·	·	·	·
Cc1ccc(S(=O)(=O)N[C@@H]2CC[C@@H](CC(=O)NCCc3ccncc3)O[C@H]2CO)cc1	·	0	·	·	·	·
Cc1noc(C)c1NC(=O)N(C)C[C@H]1OCCCC[C@H](C)Oc2ccc(NS(=O)(=O)c3c(C)noc3C)cc2C(=O)N([C@H](C)CO)C[C@@H]1C	·	0	·	·	·	·
Cc1ccc(NCc2nc3ccccc3n2C)c(C)c1	-7	0	-2	7	-17	1
Cc1noc(C)c1S(=O)(=O)Nc1ccc2c(c1)CC(=O)N([C@H](C)CO)C[C@@H](C)[C@@H](CN(C)CC1CCCCC1)O2	·	0	·	·	·	·
Oc1c(Br)cc(Br)cc1CNc1nccs1	-3	0	·	·	-2	-2
CN1CCN(CC(=O)Nc2cc(N(C)C)nc3ccccc23)CC1	23	0	-2	10	73*	1
C=CCOc1ccc(/C=C2\C(=N)N3N=C(S(=O)(=O)CC)SC3=NC2=O)cc1OC	8	0	-5	2	-7	11*
CCCNC(=O)C[C@@H]1C[C@H]2c3cc(NC(=O)Cc4ccncc4)ccc3O[C@H]2[C@H](CO)O1	·	0	·	·	·	·
COc1ccc(CCNC(=S)NCCc2c[nH]c3ccccc23)cc1	-13	1.4*	-12	-7	-7	31*
COC(=O)C(=Cc1ccncc1)c1cccc2ccccc12	·	0	·	·	·	·
O=C(N/N=C/c1cccnc1)c1cc2c(ccc3ccccc32)o1	-7	·	8	-4	-10	-4
C[C@@H]1CN([C@@H](C)CO)S(=O)(=O)c2ccc(C3=CCCC3)cc2O[C@H]1CN(C)C(=O)Nc1ccc2c(c1)OCO2	·	0	·	·	·	·
CCCc1c(C(=O)N/N=C/c2ccc3c(c2)OCO3)nnn1-c1nonc1N	·	0	·	·	·	·
O=C(CN1CCN(Cc2ccccc2)CC1)NC(=O)NCc1ccco1	2	·	17	-4	7	2
Cc1ccc(S(=O)(=O)c2nc(Nc3nccs3)sc2Cl)cc1	-3	·	-2	-1	-5	12*
Oc1cccc(-n2nnnc2SCc2ccccc2F)c1	1	0	14	4	-4	-5
O=C1COc2ccc(C(=O)COC(=O)CNC(=O)c3ccco3)cc2N1	2	43*	-22	3	1	0
Cc1noc(C)c1NC(=O)N[C@@H]1CC[C@@H](CC(=O)NCc2ccc(Cl)c(Cl)c2)O[C@@H]1CO	·	0	·	·	·	·
CSc1ncccc1C(=O)NCC1CCCCC1	0	0	-7	-5	1	0
O=C(Nc1ccc([N+](=O)[O-])cc1)Nc1ccc(Cl)cc1F	2	0	-8	8	13	22*
COC(=O)c1ccc(CO/N=C/c2ccc(OC)cc2)o1	-9	44*	-6	4	-19	0
SMILES	NS3 helicase inh	FGF22 binding	ZTA DNA inh	EBNA-1 inh	FID counter	GRIN3A LBD mod
COCC(=O)N1[C@@H](CO)[C@@H](c2ccccc2)C12CN(Cc1ccccc1)C2	·	1	·	·	·	·
COC(=O)CSc1nnc(CSc2nc(C)cc(C)n2)n1Cc1ccco1	0	·	16	8	-8	14*
COC(=O)c1cc(C)nc2c1C(=O)C(=O)C=C2N1CCOCC1	-3	-1	57*	-1	0	-1
O=C(Nc1ccc(Nc2ccccc2)cc1)c1ccc(Br)o1	-7	·	8	-6	1	21*
CN1C(=O)c2cc(NS(C)(=O)=O)ccc2OC[C@@H]2O[C@H](CC(=O)NCc3ccc(-c4ccccc4)cc3)CC[C@@H]21	·	0	·	·	·	·
Nc1ncnc2c1ncn2[C@@H]1O[C@H](CNCc2cccc(C#Cc3ccccc3)c2)[C@@H](O)[C@H]1O	·	0	·	·	·	13*
CC(=O)c1ccc(NC(=S)NC(NC(=O)c2ccco2)C(Cl)(Cl)Cl)cc1 (stereo not given)	5	·	-3	9	-1	-7
CCOC(=O)c1ccc(NC(=O)Oc2cc(C)c(Cl)cc2C(C)C)cc1	-9	0	-2	2	-1	15*
O=C(Nc1ccc(F)cc1)Nc1nnc(COc2ccccc2F)s1	4	0	-24	-16	2	36*
Cn1c(=O)c2[nH]c(CCCCCc3nc4ccccc4[nH]3)nc2n(C)c1=O	·	·	·	·	·	1
Cc1ccc(-c2c(C(=O)Nc3ccccc3C)c(C)[nH]c(=S)c2C#N)o1	39*	·	5	4	-22	-4
COc1ccc(CN(C)C[C@H]2Oc3ccc(NC(=O)Nc4ccc5c(c4)OCO5)cc3C(=O)N([C@H](C)CO)C[C@@H]2C)cc1	·	0	·	·	·	·
COc1cccc(C(=O)Nc2nc3ccccc3s2)c1	14	0	-14	-6	-1	3
Clc1ccc(-c2nc(NCCCN3CCOCC3)c3ccccc3n2)cc1	-59	0	5	0	48*	-3
Cc1cc(C(=O)Nc2ccc(N3CCCC3)c(Cl)c2)ccc1[N+](=O)[O-]	1	·	-6	1	5	-25
CCOc1ccc(-c2c(C(=O)N/N=C/c3ccc(Cl)cc3)nnn2-c2nonc2N)cc1	7	1	2	17	-17	13*
